Compound activity (PubChem)
A selection: hits, their analogues and other compounds. The true share with any hit is near 1.4%.
Fh CTSL1 inh: counter-screen for PFM18AAP inhibitors: inhibitors of F. hepatica cathepsin L1; 300,000 compounds, 0.49% hits; AID 1906; inhibition, % at 5.96 µM; recombinant F. hepatica cathepsin L1, Z-Leu-Arg-MCA fluorescence;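 active means inhibition above the mean of all tested compounds plus 3 SD, set per screening campaign, cut at about 17% in these data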;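 further: 0% = plate median of test compound wells and 100% = 1 µM Z-Phe-Ala-diazomethylketone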
ZTA counter: ZTA (EBV) inhibition in EBNA-1 counter-screen. P03206. ZTA-DNA binding, fluorescence polarization. inhibition, % at 11 µM. 320,000 compounds, 0.15% hits. AID 2234; in the data active means inhibition above about 33%
Target sequence (P03206 whole entry, looked up): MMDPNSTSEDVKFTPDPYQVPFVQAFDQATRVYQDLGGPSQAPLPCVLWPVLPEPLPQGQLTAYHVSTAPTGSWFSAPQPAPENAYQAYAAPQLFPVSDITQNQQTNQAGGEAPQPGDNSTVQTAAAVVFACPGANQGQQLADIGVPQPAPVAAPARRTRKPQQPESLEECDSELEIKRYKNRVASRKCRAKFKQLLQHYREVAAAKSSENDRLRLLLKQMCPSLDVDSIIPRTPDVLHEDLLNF
EBNA-1 inhibitor: blocks EBNA-1 binding to DNA | EBNA-1 DNA binding, fluorescence polarization | 300,000 compounds, 0.34% hits | inhibition, % at 14.8 µM; in the data active means inhibition above about 28%
NS3 helicase inh: HCV NS3 helicase inhibition; NS3 helicase DNA unwinding, Cy5 molecular beacon fluorescence; inhibition, % at 10.9 µM; 290,000 compounds, 0.56% hits;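 active means inhibition above the mean of all tested compounds plus 3 SD, set per campaign, cut at about 35% in these data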;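 further: 0% = DMSO wells and 100% = thioflavine S control wells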
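test system = hepatitis C virus NS3 helicase domain fragment enzyme | reagent = annealed dual-labelled DNA beacon duplex, ATP-started | times = 1 h at 25 °C | detection = Cy5 fluorescence, 0 and 60 min reads | read-out basis = percent inhibition from t60/t0 fluorescence ratio | control set = DMSO and thioflavine S | replication = one well per compound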
NS3 hel confirm: confirmation of Hepatitis C virus NS3 helicase inhibitors | AID 1943 | inhibition, % at 10.9 µM | 1,600 compounds, 31% hits | shares compounds with NS3 helicase inh | NS3 helicase DNA unwinding, Cy5 molecular beacon fluorescence;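 active means inhibition above the mean of all tested compounds plus 3 SD, cutoff set per campaign, cut at about 36% in these data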
FID counter trip: counter-screen for HCV NS3 helicase inhibitors: DNA intercalator displacement; shares compounds with NS3 helicase inh; inhibition, % at 7.9 µM; 1,600 compounds, 4% hits; DNA fluorescent intercalator displacement, fluorescence; in the data active means inhibition above about 37%;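 further: 0% = vehicle and 100% = reference compound; higher means more displacement of ethidium bromide from the DNA hairpin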
EBNA-1 confirm: EBNA-1 (EBV) inhibition, confirmation | shares compounds with EBNA-1 inhibitor | Recombinant EBNA-1 DBD, Cy5-DNA fluorescence polarization | inhibition, % at 14.8 µM | 830 compounds, 35% hits | AID 2292;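 active means mean inhibition across replicates above a set limit taken from the earlier primary screen, cut at about 28% in these data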;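 further: plate controls were EBNA-1 protein with DMSO for no effect and wells lacking EBNA-1 for full effect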
ZTA counter trip: blocks Epstein-Barr virus ZTA in triplicate, EBNA-1 counter-screen; inhibition, % at 11.1 µM; 830 tested, under 10 active; Zta-ZRE DNA binding, Cy5 fluorescence polarization; shares compounds with EBNA-1 inhibitor;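 active means mean inhibition over triplicates above a set limit taken from the primary EBNA-1 screen, cut at about 37% in these data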;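 further: purified full length Zta protein with Cy5 labeled ZRE DNA probe; 0% = Zta with DMSO and 100% = wells lacking Zta protein; inhibitors lower polarization by freeing the labeled DNA probe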
ZTA inh confirm: EBV ZTA DNA binding inhibition, confirmation. shares compounds with ZTA counter. AID 2361. 320 compounds, 30% hits. Zta-ZRE DNA binding, fluorescence polarization. inhibition, % at 11.1 µM;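 active means mean inhibition across triplicate runs above the hit threshold derived for the original primary screen, cut at about 33% in these data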;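 further: 0% = Zta with DMSO and 100% = wells lacking Zta protein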
EBNA1 counter: counter-screen for ZTA inhibitors: EBNA-1 DNA binding inhibition; shares compounds with ZTA counter; fluorescence polarization; inhibition, % at 14.8 µM; 320 tested, under 10 active; call rule not given here
* hit, by the source's call; / = no result shown.

SMILES | Fh CTSL1 inh | ZTA counter | EBNA-1 inhibitor | NS3 helicase inh | NS3 hel confirm | FID counter trip | others
CC(C)c1ccc(C2CC(=O)N3CN(C)CSC3=C2C#N)cc1 (centres undefined) | -0.7 | 6.0 | 5.7 | 45.3* | 24.6 | -5.4
Cc1cc(NC(=O)CSc2nnc(CNC(=O)c3ccc(F)cc3)o2)no1 | 2.9 | -9.9 | 1.6 | -0.4 | / | /
O=c1[nH]c(/C=C/c2ccc([N+](=O)[O-])cc2)c([N+](=O)[O-])c(=O)[nH]1 | / | / | / | 60.2* | -15.3 | 8.3
CCn1c(=O)c(CCC(=O)NCC2CCCO2)c(C)c2c(C)nn(-c3ccc(C)cc3)c21 (centres undefined) | -1.9 | -27.0 | -6.7 | 37.1* | -15.9 | -43.7
Cc1ccc(-c2nc3c(Cl)cc(Cl)cc3c(=O)n2O)cc1 | 1.5 | -8.6 | -12.0 | 36.0* | 61.9* | -3.0
CNc1ccc(Br)cc(C(=O)/C=C/c2ccc(OC)cc2OC)c1=O | 4.2 | 4.0 | -2.3 | 33.5 | / | /
Cc1nc2ccccn2c1/C(O)=C1\C(=O)C(=O)N(CCN(C)C)C1c1cccnc1 (centres undefined) | 1.8 | 4.0 | 4.8 | 6.7 | / | /
COc1cccc(NS(=O)(=O)c2ccc3c(c2)C2C=CCC2C(c2ccc(C(=O)O)cc2)N3)c1 (centres undefined) | -3.5 | 38.5* | -0.8 | 43.0* | 52.3* | 41.9* | ZTA inh confirm=25.0;EBNA1 counter=3.8
COc1cc(CNC(=O)c2nc(Cn3nc(C)c(Br)c3C)no2)cc(OC)c1 | 3.3 | -19.0 | -6.7 | -13.0 | / | /
Cc1ccc(CC(=O)O/N=C(\N)Cc2ccc([N+](=O)[O-])cc2)cc1 | -17.1 | 5.3 | -2.3 | 37.7* | -5.5 | 1.8
COCCn1c(C)cc(C2=NNC(=Nc3ccc(Cl)cc3Cl)SC2)c1C | 5.3 | 10.0 | 13.9 | 36.7* | 22.3 | -5.4
Cc1cc(NC(=O)c2ccc([N+](=O)[O-])cc2Cl)ccc1NC(=O)c1ccco1 | -1.4 | -4.4 | -9.4 | 36.5* | -7.8 | 14.4
CN(CCO)c1nc(N)c2c(N)nc3c(c2c1C#N)CC(=O)N3C1CCCC1 | -1.1 | 4.6 | 0.3 | -3.4 | / | /
CCNc1ccc(Br)cc(C(=O)/C=C/c2ccc3c(c2)OCO3)c1=O | -1.3 | 6.4 | 11.6 | 46.7* | 40.7* | -4.6
C=CCOc1cccc(C2/C(=C(\O)c3ccc4c(c3)OCCO4)C(=O)C(=O)N2Cc2cccnc2)c1 (centres undefined) | 1.0 | -15.1 | 5.0 | 17.8 | / | /
O=C1c2ccccc2-c2onc3ccc(NCc4ccco4)c1c23 | 1.9 | 83.4* | 17.7 | 40.8* | 21.1 | -88.4 | ZTA inh confirm=45.5*;EBNA1 counter=14.9
O=c1c2ccccc2oc2cc(OCc3cccc(F)c3)cc(O)c12 | / | / | / | 36.7* | -11.3 | 16.7
O=C(O)c1ccc2c(c1)C(=O)/C(=C\c1ccco1)C2=O | 7.1 | 61.5* | -4.4 | 62.5* | -14.8 | 10.8 | ZTA inh confirm=63.1*;EBNA1 counter=9.1
C=CC1CN(CC(=O)OC)S(=O)(=O)c2ccccc21 (centres undefined) | -1.5 | -16.1 | -2.0 | / | / | /
CC(Oc1ccccc1)C(=O)Nc1nnc(S(=O)(=O)N2CCCCC2)s1 (centres undefined) | -1.6 | -3.7 | 3.5 | -0.9 | / | /
Cc1ccc(NC(=O)CN2C(=O)N/C(=C/c3cccn3-c3ccc(C(=O)O)cc3)C2=O)cc1 | 1.8 | 23.0 | 37.1* | 33.5 | / | / | EBNA-1 confirm=16.4;ZTA counter trip=40.0*
CC(=O)c1ccc(N(CC(=O)NC2CCCC2)C(=O)CNC(=O)c2cccs2)cc1 | -10.2 | -3.1 | -4.7 | 37.0* | -7.6 | -11.4
CC(=O)Nc1ccc(C(=O)OCC(=O)Nc2ccccc2Sc2ccccc2)cc1 | -2.9 | 9.2 | -1.3 | -12.8 | / | /
CC(=O)Nc1ccc(S(=O)(=O)Nc2c(NC3CCCCC3)c3ccccc3oc2=O)cc1 | 12.2 | -12.2 | 32.3* | 5.5 | / | / | EBNA-1 confirm=-2.7;ZTA counter trip=-0.4
O=C(O)c1ccc(/C=N/NC(=O)c2cc(-c3ccc4c5c(cccc35)CC4)n[nH]2)cc1 | -0.5 | 17.8 | -3.4 | 36.9* | 65.3* | -2.1
SMILES | Fh CTSL1 inh | ZTA counter | EBNA-1 inhibitor | NS3 helicase inh | NS3 hel confirm | FID counter trip | others
CC12c3ccccc3C(c3ccccc31)C1C(=O)N(Cc3cccnc3)C(=O)[C@H]12 (some centres undefined) | -1.4 | -0.3 | 0.5 | -8.8 | / | /
Cc1ccc(C(=O)Nc2nc3ccc(S(C)(=O)=O)cc3s2)cc1C | -0.7 | -3.8 | 143.9* | -2.7 | / | / | EBNA-1 confirm=96.8*;ZTA counter trip=16.1
O=C1CCC(C(=O)OC(C(=O)c2c[nH]c3ccccc23)c2ccccc2)=NN1 (centres undefined) | -40.5 | -18.9 | -3.9 | 4.0 | / | /
CSc1nc(NNC=O)cc(Oc2ccc(NC(C)=O)cc2)n1 | -2.1 | -6.9 | -12.6 | 1.8 | / | /
CSCCC(NC(=O)c1cccc(C)c1)C(=O)Nc1sccc1C(N)=O (centres undefined) | 13.9 | -8.3 | -8.4 | 41.0* | -14.6 | -3.3
Cn1c(C(=O)N2CCCC(C(=O)NCc3cccs3)C2)cc2sccc21 (centres undefined) | -2.0 | 2.3 | 4.8 | 5.6 | / | /
O=C(CCC(=O)Nc1ccc(Br)cc1)N/N=C/c1ccc(O)cc1 | 1.0 | 10.9 | 28.2* | 5.2 | / | / | EBNA-1 confirm=1.4;ZTA counter trip=6.9
CC(=O)N1CCc2cc(S(=O)(=O)CCC(=O)NCc3ccco3)ccc21 | 6.3 | -1.8 | -11.6 | 2.6 | / | /
Cc1nc(SCC(=O)NCC2CCCO2)c2cc(-c3ccccc3)sc2n1 (centres undefined) | / | -2.5 | / | / | / | /
COCCn1c(Cc2ccccc2)nnc1SCC(=O)NC(C)C | -0.5 | 18.6 | 87.5* | 7.7 | / | / | EBNA-1 confirm=2.5;ZTA counter trip=3.2
O=C(CN1C(=O)S/C(=C\c2ccccc2F)C1=O)NC1CCS(=O)(=O)C1 (centres undefined) | -0.3 | -16.3 | -7.5 | 1.5 | / | /
COC(=S)N/C(=N\S(=O)(=O)c1ccc(Cl)cc1)c1ccccc1 | -2.9 | 14.1 | 4.0 | 0.0 | / | /
CCCN1CCN(C(=O)CCNC(=O)Cn2cnc3ccccc3c2=O)CC1 | -3.0 | 6.8 | 9.1 | -0.1 | / | /
CC1=NN(c2cccc(C(=O)O)c2)C(=O)/C1=C\C=C\c1ccco1 | -1.4 | 69.7* | 12.6 | 42.2* | 76.2* | 4.0 | ZTA inh confirm=66.8*;EBNA1 counter=4.6
Cc1ccc(N2C(=O)C3CCC(C)(C2=O)C3(C)C)cc1 (centres undefined) | -0.8 | 6.5 | 3.9 | -3.3 | / | /
